Calls of active or inactive are those of the source. The rule behind the calls is not given here.
Each compound was assayed against Trace amine-associated receptor 1 (Rattus norvegicus) (UniProt Q923Y9) (assay: Agonist activity at rat TAAR1 expressed in HEK293 cells assessed as intracellular cAMP level at <=10 uM after 1 hr).
Chain of Trace amine-associated receptor 1 (Rattus norvegicus) (Q923Y9 whole entry): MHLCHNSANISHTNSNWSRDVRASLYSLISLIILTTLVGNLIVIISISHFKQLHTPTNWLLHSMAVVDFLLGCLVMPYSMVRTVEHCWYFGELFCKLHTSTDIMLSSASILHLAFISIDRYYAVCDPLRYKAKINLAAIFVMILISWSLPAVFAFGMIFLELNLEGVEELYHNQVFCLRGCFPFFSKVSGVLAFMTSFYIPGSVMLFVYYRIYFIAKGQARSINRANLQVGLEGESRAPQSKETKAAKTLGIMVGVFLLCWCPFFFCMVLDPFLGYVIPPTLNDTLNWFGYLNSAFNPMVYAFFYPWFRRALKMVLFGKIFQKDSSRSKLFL
Type: functional, cell-based
How it was run: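 HEK293 cells stably transfected with rTAAR1 (empty pcDNA3 vector cells as control) were harvested in Krebs-Ringer-Hepes buffer (KRH), then incubated in KRH with 133 µM IBMX plus test compound, forskolin (10 µM) or vehicle (DMSO) for 1 h at 37 °C. Intracellular cAMP was read. Tested at 10 µM or below. At least three separate experiments, each in triplicate.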
In the case of `CCCCc1oc2ccccc2c1C(=O)c1ccc(OCCNCC)cc1`, the Activity is reported as “Active”.
In the case of `CCCCc1oc2ccccc2c1C(=O)c1ccc(OCCN)cc1`, the Activity is reported as “Active”.
With `CCCCc1oc2ccccc2c1C(=O)c1cc(I)c(OCCN)c(I)c1` the Activity was “Active”.
For `CCCCc1oc2ccccc2c1C(=O)c1ccc(OCCN)c(I)c1`, the Activity was “Active”.

These compounds were tested against Trace amine-associated receptor 1 (Rattus norvegicus, UniProt Q923Y9) (assay: Agonist activity at rat TAAR1 expressed in HEK293 cells assessed as intracellular cAMP level).
Chain of Trace amine-associated receptor 1 (Q923Y9 whole entry): as above
Type: functional, cell-based
How it was run: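 HEK293 cells stably transfected with rat TAAR1, with empty pcDNA3 vector cells as control, were harvested in Krebs-Ringer-Hepes buffer. They were incubated in the same buffer with 133 µM IBMX plus test compound, 10 µM forskolin or DMSO vehicle for 1 h at 37 °C. Results are mean ± SEM of at least three separate experiments, each run in triplicate.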
In the case of `CCCCc1oc2ccccc2c1C(=O)c1cc(I)c(OCCN)c(I)c1`, the EC50 is reported as 1000 nM.

Each compound was assayed against Trace amine-associated receptor 1 (Rattus norvegicus) (UniProt Q923Y9) (assay: Antagonist activity at rat TAAR1 expressed in HEK293 cells assessed as intracellular cAMP level at 10 uM after 1 hr).
Type: functional, cell-based
How it was run: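 Stably rTAAR1-transfected HEK293 cells were harvested in Krebs-Ringer-Hepes buffer and incubated in it with 133 µM IBMX, 1 h at 37 °C. Test compound at 10 µM was given in competition with the agonist T1AM at 33 nM. Intracellular cAMP was read. At least three separate experiments, each in triplicate.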
`CCCCc1oc2ccccc2c1C(=O)c1ccc(OCCN(CC)CC)c(I)c1` was tested, and the Activity was “inactive”.
For `CCCCc1oc2ccccc2c1C(=O)c1ccc(OCCNCC)c(I)c1`, the Activity was “inactive”.
With `CCCCc1oc2ccccc2c1C(=O)c1cc(I)c(OCCNCC)c(I)c1` the Activity was “inactive”.
With `CCCCc1oc2ccccc2c1C(=O)c1ccc(OCCN(CC)CC)cc1` the Activity was “inactive”.
